Test results reported in ChEMBL document CHEMBL3872212, “Synthesis, antimicrobial activity and advances in structure-activity relationships (SARs) of novel tri-substituted thiazole derivatives” (2016).
Converted amounts (≈) assume the structure as drawn.

Columns and labels:
Format in all cases: functional
Staphylococcus aureus [1] = test: Antibacterial activity against Staphylococcus aureus ATCC 19433 at 200 ug/mL measured after 24 hrs by filter paper disc method; conditions: ATCC 19433, 24 h, read-out: DIZ
Escherichia coli [2] = test: Antibacterial activity against Escherichia coli ATCC 8739 at 200 ug/mL measured after 24 hrs by filter paper disc method; conditions: ATCC 8739, 24 h, read-out: DIZ
Bacillus spizizenii [3] = test: Antibacterial activity against Bacillus subtilis ATCC 6633 at 200 ug/mL measured after 24 hrs by filter paper disc method; conditions: ATCC 6633, 24 h, read-out: DIZ
Proteus vulgaris [4] = test: Antibacterial activity against Proteus vulgaris […] at 200 ug/mL measured after 24 hrs by filter paper disc method; conditions: read-out: DIZ
Aspergillus flavus [5] = test: Antifungal activity against Aspergillus flavus MTCC 1884 at 200 ug/mL incubated at 4 degC for 24 hrs followed by subsequent incubation at 37.5 degC for 3 days by poisoned food method; conditions: read-out: DIZ
Aspergillus flavus [6] = test: Ratio of MFC to MIC for Aspergillus flavus MTCC 1884
Staphylococcus aureus [7] = test: Antibacterial activity against Staphylococcus aureus ATCC 19433 measured after 24 hrs by broth dilution method
Procedure, shortened: (§1)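 MIC is the lowest concentration that arrests growth of the organism.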

Escherichia coli [8] = test: Bactericidal activity against Escherichia coli ATCC 8739 measured after 24 hrs by broth dilution method
Procedure, shortened: (§2)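 MBC/MFC is found by further steps carried out once the MIC has been determined.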

Aspergillus niger [9] = test: Fungicidal activity against Aspergillus niger MTCC 1881 measured after 2 days by broth dilution method; procedure, shortened: as §2
Aspergillus niger [10] = test: Ratio of MFC to MIC for Aspergillus niger MTCC 1881
Staphylococcus aureus [11] = test: Bactericidal activity against Staphylococcus aureus ATCC 19433 measured after 24 hrs by broth dilution method; procedure, shortened: as §2
Aspergillus niger [12] = test: Antifungal activity against Aspergillus niger MTCC 1881 at 200 ug/mL incubated at 4 degC for 24 hrs followed by subsequent incubation at 37.5 degC for 3 days by poisoned food method; conditions: read-out: DIZ
Proteus vulgaris [13] = test: Ratio of MBC to MIC for Proteus vulgaris […]
Aspergillus niger [14] = test: Antifungal activity against Aspergillus niger MTCC 1881 measured after 2 days by broth dilution method; procedure, shortened: as §1
Proteus vulgaris [15] = test: Antibacterial activity against Proteus vulgaris […] measured after 24 hrs by broth dilution method; procedure, shortened: as §1
Aspergillus flavus [16] = test: Antifungal activity against Aspergillus flavus MTCC 1884 measured after 2 days by broth dilution method; procedure, shortened: as §1
Aspergillus flavus [17] = test: Fungicidal activity against Aspergillus flavus MTCC 1884 measured after 2 days by broth dilution method; procedure, shortened: as §2
Escherichia coli [18] = test: Antibacterial activity against Escherichia coli ATCC 8739 measured after 24 hrs by broth dilution method; procedure, shortened: as §1
Bacillus spizizenii [19] = test: Ratio of MBC to MIC for Bacillus subtilis ATCC 6633
Bacillus spizizenii [20] = test: Bactericidal activity against Bacillus subtilis ATCC 6633 measured after 24 hrs by broth dilution method; procedure, shortened: as §2
Staphylococcus aureus [21] = test: Ratio of MBC to MIC for Staphylococcus aureus ATCC 19433
Proteus vulgaris [22] = test: Bactericidal activity against Proteus vulgaris […] measured after 24 hrs by broth dilution method; procedure, shortened: as §2
Escherichia coli [23] = test: Ratio of MBC to MIC for Escherichia coli ATCC 8739
Bacillus spizizenii [24] = test: Antibacterial activity against Bacillus subtilis ATCC 6633 measured after 24 hrs by broth dilution method; procedure, shortened: as §1

SMILES	zone of inhibition at 200 µg/mL (Staphylococcus aureus [1]) [mm]	zone of inhibition at 200 µg/mL (Escherichia coli [2]) [mm]	zone of inhibition at 200 µg/mL (Bacillus spizizenii [3]) [mm]	zone of inhibition at 200 µg/mL (Proteus vulgaris [4]) [mm]	zone of inhibition at 200 µg/mL (Aspergillus flavus [5]) [mm]	Ratio (Aspergillus flavus [6])	MIC (Staphylococcus aureus [7]) [µg]	MBC (Escherichia coli [8]) [µg]	MFC (Aspergillus niger [9]) [µg]	MBC (Staphylococcus aureus [11]) [µg]	zone of inhibition at 200 µg/mL (Aspergillus niger [12]) [mm]	MIC (Aspergillus niger [14]) [µg]	MIC (Proteus vulgaris [15]) [µg]	MIC (Aspergillus flavus [16]) [µg/mL]	MFC (Aspergillus flavus [17]) [µg]	MIC (Escherichia coli [18]) [µg]	MBC (Bacillus spizizenii [20]) [µg]	MBC (Proteus vulgaris [22]) [µg]	Ratio (Escherichia coli [23])	also measured
Cc1nc(-c2ccc(-c3ccc(F)c(C)c3)cc2)c(C)s1	16.4	18.1	14.6	15.2	5.63															
Cc1nc(-c2ccc(-c3ccc(CO)cc3)cc2)c(C)s1	21.6	23.8	20	17.6	17.1	>2	12.5	100	200	>200	14.5	25	100	25 (≈ 84.6 µM)	100	25	100	>200	>2	Ratio (Aspergillus niger [10]): >2; Ratio (Proteus vulgaris [13]): >2; Ratio (Bacillus spizizenii [19]): >2; Ratio (Staphylococcus aureus [21]): >2
Cc1nc(-c2ccc(-c3ccc(C(F)(F)F)cc3)cc2)c(C)s1	7.86	8.7	5.37	6.91																
CC(=O)N1CCN(c2ccc(OCC3COC(Cn4ccnc4)(c4ccc(Cl)cc4Cl)O3)cc2)CC1 (stereo not given) [KETOCONAZOLE]					28.4						25.4	6.25		12.5 (≈ 23.5 µM)						
Cc1nc(-c2ccc(-c3ccc(O)cc3)cc2)c(C)s1	19.2	21.1	17.7	20	15.3	>2	25	>200	200	100	13.6	50	50	25 (≈ 88.8 µM)	100	25	200	200	>2	Ratio (Aspergillus niger [10]): >2; Ratio (Proteus vulgaris [13]): >2; Ratio (Bacillus spizizenii [19]): >2; Ratio (Staphylococcus aureus [21]): >2
Cc1nc(-c2ccc(-c3ccc(I)cc3)cc2)c(C)s1	14.8	16.2	12.1	15.1	9.57						8									
Cc1cc(C)c(-c2ccc(-c3nc(C)sc3C)cc2)c(C)c1	26.1	28	24.6	22.1	27.8	2	25	12.5	100	100	25.2	6.25	12.5	12.5 (≈ 40.7 µM)	25	6.25	50	50	2	MIC (Bacillus spizizenii [24]): 6.25 µg/mL (≈ 20.3 µM)
